Laboratory results reported in ChEMBL document CHEMBL1914308, “N-fused imidazoles as novel anticancer agents that inhibit catalytic activity of topoisomerase IIα and induce apoptosis in G1/S phase” (J Med Chem, 2011).
pIC50, pKi: −log10 of the molar value. The source made the active and inactive calls. No cut-off for these calls is given here.

Legend:
[1] = molecular target: T1, DNA topoisomerase 2-alpha (Homo sapiens, UniProt P11388); assay: Inhibition of topoisomerase 2 alpha-mediated DNA relaxation activity in human HEK293 cells assessed as increase in supercoiled DNA at 5 to 25 uM […] by agarose gel electrophoresis; type: cell-based
T1 sequence (P11388 whole entry): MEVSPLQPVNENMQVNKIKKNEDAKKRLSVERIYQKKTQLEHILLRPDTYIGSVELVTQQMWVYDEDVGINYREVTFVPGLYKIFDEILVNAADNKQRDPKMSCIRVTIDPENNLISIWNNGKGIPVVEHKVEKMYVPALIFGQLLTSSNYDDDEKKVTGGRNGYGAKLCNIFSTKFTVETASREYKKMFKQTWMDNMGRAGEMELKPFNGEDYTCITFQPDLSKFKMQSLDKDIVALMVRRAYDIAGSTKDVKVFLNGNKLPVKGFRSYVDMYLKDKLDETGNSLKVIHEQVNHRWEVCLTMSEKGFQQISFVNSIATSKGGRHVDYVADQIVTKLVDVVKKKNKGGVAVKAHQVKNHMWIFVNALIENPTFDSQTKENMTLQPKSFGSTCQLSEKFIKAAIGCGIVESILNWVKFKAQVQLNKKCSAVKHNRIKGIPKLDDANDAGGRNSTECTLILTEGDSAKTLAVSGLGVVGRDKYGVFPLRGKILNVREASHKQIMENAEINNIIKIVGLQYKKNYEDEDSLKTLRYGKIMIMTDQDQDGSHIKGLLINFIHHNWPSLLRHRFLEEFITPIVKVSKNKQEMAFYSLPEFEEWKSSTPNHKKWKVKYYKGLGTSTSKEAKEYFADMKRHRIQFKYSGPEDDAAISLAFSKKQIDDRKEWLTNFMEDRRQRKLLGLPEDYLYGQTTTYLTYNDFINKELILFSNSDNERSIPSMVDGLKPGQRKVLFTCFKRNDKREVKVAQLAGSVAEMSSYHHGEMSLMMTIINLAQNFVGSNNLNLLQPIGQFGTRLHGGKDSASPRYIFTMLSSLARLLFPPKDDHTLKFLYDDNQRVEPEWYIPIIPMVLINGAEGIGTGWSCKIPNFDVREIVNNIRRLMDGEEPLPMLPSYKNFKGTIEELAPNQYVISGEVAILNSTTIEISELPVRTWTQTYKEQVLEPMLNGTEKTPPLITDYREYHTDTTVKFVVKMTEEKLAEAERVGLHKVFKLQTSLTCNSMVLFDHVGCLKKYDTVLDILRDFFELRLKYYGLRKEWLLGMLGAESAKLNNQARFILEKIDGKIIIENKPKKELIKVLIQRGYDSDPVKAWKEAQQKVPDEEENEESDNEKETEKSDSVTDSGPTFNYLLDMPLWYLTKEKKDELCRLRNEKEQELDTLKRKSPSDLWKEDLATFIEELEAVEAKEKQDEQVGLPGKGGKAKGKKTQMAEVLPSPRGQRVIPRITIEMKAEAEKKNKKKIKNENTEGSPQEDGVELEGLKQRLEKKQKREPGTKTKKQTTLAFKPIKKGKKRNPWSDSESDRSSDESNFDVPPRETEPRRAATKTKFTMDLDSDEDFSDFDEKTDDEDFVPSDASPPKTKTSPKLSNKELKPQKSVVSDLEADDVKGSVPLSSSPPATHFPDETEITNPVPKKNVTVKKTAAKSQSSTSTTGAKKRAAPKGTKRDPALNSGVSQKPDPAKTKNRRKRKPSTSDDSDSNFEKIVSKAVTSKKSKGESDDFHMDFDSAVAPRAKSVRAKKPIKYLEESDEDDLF

HEK293 [2] = assay: Cytotoxicity against human HEK293 cells assessed as cell survival after 48 hrs by MTT assay; type: functional; details: HEK293, 48 h, read-out: LC50 (the source's name)
Procedure, shortened: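 HEK 293 cells were cultured in DMEM with 10% FBS and antibiotics at 37 °C in 5% CO₂. At 60–70% confluence they were treated for 48 h with various concentrations, diluted in DMEM from 100 mM DMSO stocks. Survival was read by MTT. LC₅₀ is the concentration killing 50% of cells. Data are mean ± SD of three independent experiments.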

[3] = molecular target: T1, DNA topoisomerase 2-alpha; assay: Inhibition of etoposide poisoning activity against human recombinant DNA topoisomerase 2alpha assessed as enhancement of in relaxation of supercoiled plasmid pBR322 DNA at 100 uM after 30 mins by agarose gel electrophoresis
HEK293 [4] = assay: Induction of apoptosis in human HEK293 cells assessed as apoptotic cells at 15 uM after 48 hrs by propidium iodide staining-based FACS analysis (reference value: 4.88 +/- 0.8%); type: functional
HEK293 [5] = assay: Induction of apoptosis in human HEK293 cells assessed as increase in Bax/Bcl-XL ratio at 15 to 25 uM after 48 hrs by Western blot analysis; type: functional, cell-based
Procedure, shortened: (§1)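 Whole-cell extracts from HEK 293 cells after 48 h at graded concentrations, Western blotted for caspase-3, Bax, Bcl-XL and PARP (cleaved 86 kDa fragment); β-actin as loading control.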

HEK293 [6] = assay: Cytotoxicity against human HEK293 cells assessed as cell survival at 12 uM after 48 hrs by MTT assay; type: functional; details: HEK293, 48 h, read-out: Activity
Procedure, shortened: (§2)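 MTT survival of HEK 293 and Vero cells after 48 h with compound at graded concentrations. DMEM, 10% FBS, 37 °C, 5% CO2; dilutions in DMEM from 100 mM DMSO stock, added at 60–70% confluence. Mean ± SD of three independent experiments.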

[7] = molecular target: T1, DNA topoisomerase 2-alpha; assay: Inhibition of human topoisomerase 2 alpha-mediated decatenation of kDNA by agarose gel electrophoresis
Procedure, shortened: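 kDNA decatenation by hTopoIIα run at 10 to 100 μM compound under the standard decatenation conditions (37 °C, 30 min, agarose gel, densitometry); IC50 taken from the concentration–inhibition plot.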

[8] = molecular target: T1, DNA topoisomerase 2-alpha; assay: Inhibition of human topoisomerase 2 alpha-mediated relaxation of pRYG plasmid DNA at 100 uM by agarose gel electrophoresis
Procedure, shortened: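 250 ng supercoiled pRYG plasmid, 2–4 units hTopoIIα, 100 μM compound, ATP-containing Tris pH 8 buffer, 20 μL, 37 °C 30 min; SDS/proteinase K stop; 1% agarose in TAE without EtBr, post-stained 0.5 μg/mL EtBr; products quantified densitometrically.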

HEK293 [9] = assay: Induction of cell cycle arrest in human HEK293 cells assessed as accumulation at G2/M phase at 15 uM after 48 hrs by propidium iodide staining-based FACS analysis (reference value: 7.5 +/- 1.0%); type: functional
HEK293 [10] = assay: Anticlonogenic activity against human HEK293 cells assessed as inhibition of colony formation of cells at 25 uM after 48 hrs by crystal violet staining; type: functional, cell-based
HEK293 [11] = assay: Induction of apoptosis in human HEK293 cells assessed as apoptotic cells at 25 uM after 48 hrs by propidium iodide staining-based FACS analysis (reference value: 4.88 +/- 0.8%); type: functional
HEK293 [12] = assay: Induction of apoptosis in human HEK293 cells assessed as decrease in Bcl-XL protein expression at 15 to 25 uM after 48 hrs by Western blot analysis; type: functional, cell-based; procedure, shortened: as §1
HEK293 [13] = assay: Induction of apoptosis in human HEK293 cells assessed as apoptotic cells at 35 uM after 48 hrs by propidium iodide staining-based FACS analysis (reference value: 4.88 +/- 0.8%); type: functional
HEK293 [14] = assay: Induction of apoptosis in human HEK293 cells assessed as increase in caspase 3 expression at 15 to 25 uM after 48 hrs by Western blot analysis; type: functional, cell-based; procedure, shortened: as §1
[15] = molecular target: T1, DNA topoisomerase 2-alpha; assay: Competitive inhibition of human topoisomerase-2 alpha-ATPase activity by Lineweaver-Burk assay in presence of 200 to 520 uM ATP
Procedure, shortened: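 Compound at 0, 50, 100, 150 μM, each with ATP at 200–520 μM; 20 min at 37 °C. Released phosphate read by malachite green at OD 620 nm; Lineweaver–Burk analysis, Ki from slope replot.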

[16] = molecular target: T1, DNA topoisomerase 2-alpha; assay: Inhibition of topoisomerase 2 alpha-mediated DNA relaxation activity in human HEK293 cells assessed as increase in supercoiled DNA at 35 uM after 3 to 4 hrs by agarose gel electrophoresis in presence of 20 to 250 mM ATP; type: cell-based
HEK293 [17] = assay: Induction of cell cycle arrest in human HEK293 cells assessed as accumulation at G1 phase at 25 uM after 48 hrs by propidium iodide staining-based FACS analysis (reference value: 61 +/- 0.9%); type: functional
[18] = Cytotoxicity activity against african green monkey Vero assessed as cell survival at 100 uM after 48 hrs by MTT assay; type: cell-based; details: chlorocebus sabaeus, Vero cells; read-out: Activity; procedure, shortened: as §2
HEK293 [19] = assay: Induction of apoptosis in human HEK293 cells assessed as increase in Bax protein expression at 15 to 25 uM after 48 hrs by Western blot analysis; type: functional, cell-based; procedure, shortened: as §1
HEK293 [20] = assay: Cytotoxicity against human HEK293 cells assessed as cell survival at 12 uM after 24 hrs by MTT assay; type: functional, cell-based
HEK293 [21] = assay: Induction of cell cycle arrest in human HEK293 cells assessed as accumulation at G1 phase at 15 uM after 48 hrs by propidium iodide staining-based FACS analysis (reference value: 61 +/- 0.9%); type: functional
HEK293 [22] = assay: Anticlonogenic activity against human HEK293 cells assessed as inhibition of colony formation of cells at 20 to 100 uM after 48 hrs by crystal violet staining; type: functional, cell-based
Procedure, shortened: (§3)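 Clonogenic survival in HEK 293 and Vero cells, 48 h exposure at graded concentrations; % survival plotted; mean ± SD of three independent experiments. Cells grown in DMEM with 10% FBS and 1% antibiotic at 37 °C, 5% CO2; compound diluted from 100 mM DMSO stock into DMEM, added at 60–70% confluence.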

Vero [23] = assay: Cytotoxicity activity against african green monkey Vero assessed as cell survival at 12 uM after 48 hrs by MTT assay; type: cell-based; details: chlorocebus sabaeus
Vero [24] = assay: Anticlonogenic activity against african green monkey Vero cells assessed as inhibition of colony formation of cells at 20 to 100 uM after 48 hrs by crystal violet staining; type: cell-based; details: chlorocebus sabaeus; procedure, shortened: as §3
[25] = molecular target: T1, DNA topoisomerase 2-alpha; assay: Inhibition of etoposide poisoning activity against human recombinant DNA topoisomerase 2alpha assessed as enhancement of in relaxation of supercoiled plasmid pBR322 DNA at 200 uM after 30 mins by agarose gel electrophoresis in presence of etoposide
HEK293 [26] = assay: Induction of cell cycle arrest in human HEK293 cells assessed as accumulation at sub-G0 phase after 48 hrs by propidium iodide staining-based FACS analysis; type: functional

## CC(C)(C)Nc1c(-c2ccc(C(=O)O)cc2)nc2ccccn12
[1]
  inhibition: Active
HEK293 [2]
  CC50: 12 µM
[3]
  inhibition: inactive
HEK293 [4]
  Activity: 24.61%
HEK293 [5]
  Activity: Active
HEK293 [6]
  viability at 12 µM: > 50%
[7]
  pIC50: 4.28
[8]
  inhibition: Active
HEK293 [9]
  Activity: 9.92%
HEK293 [10]
  Activity: Active
HEK293 [11]
  Activity: 27.46%
HEK293 [12]
  Activity: Active
HEK293 [13]
  Activity: 49.29%
HEK293 [14]
  Activity: Active
[15]
  pKi: 4.12
[16]
  inhibition: inactive
HEK293 [17]
  Activity: 36.64%
[18]
  viability at 48 h, 100 µM: < 50%
HEK293 [19]
  Activity: Active
HEK293 [20]
  Activity: Active
HEK293 [21]
  Activity: 34.64%
HEK293 [22]
  inhibition: Dose-dependent effect
Vero [23]
  Activity: Non-toxic
Vero [24]
  inhibition (INH): Dose-dependent effect
[25]
  inhibition: inactive
HEK293 [26]
  Activity: Dose-dependent effect
